ChEMBL document CHEMBL3877262, “Synthesis and antioxidant evaluation of desmethylxanthohumol analogs and their dimers” (Eur J Med Chem, 2017)
Calls of active or inactive are those of the source. The calls are words filed in the database; no cut-off is given here.

Key:
[1] = Antioxidant activity against H2O2-induced oxidative stress in rat PC12 cells assessed as 8-OHdG level at 10 uM pretreated for 0.5 hrs followed by H2O2 challenge measured after 2 hrs (reference value: 123.97 ng/L); type: functional, PC-12
[2] = tested on: PC-12; assay: Cytoprotective activity against H2O2-induced oxidative stress in rat PC12 cells assessed as lactate dehydrogenase release at 10 uM pretreated for 30 mins followed by H2O2 challenge measured after 2 hrs by spectrophotometric method (reference value: 479.77 U/L); type: functional
[3] = tested on: PC-12; assay: Cytoprotective activity against H2O2-induced oxidative stress in rat PC12 cells assessed as necrotic cells at 10 uM pretreated for 0.5 hrs followed by H2O2 challenge measured after 2 hrs by Annexin-V-FITC/propidium iodide staining based flow cytometry (reference value: 2.4 %); type: functional
[4] = tested on: PC-12; assay: Cytoprotective activity against H2O2-induced oxidative stress in rat PC12 cells assessed as viable cells at 10 uM pretreated for 0.5 hrs followed by H2O2 challenge measured after 2 hrs by Annexin-V-FITC/propidium iodide staining based flow cytometry (reference value: 94.1 %); type: functional; settings: read-out: Activity
[5] = Antioxidant activity assessed as vitamin-c equivalent measured after 20 mins by FRAP assay; type: functional
[6] = Antioxidant activity against H2O2-induced oxidative stress in rat PC12 cells assessed as viable cells at 100 uM pretreated for 0.5 hrs followed by H2O2 challenge measured after 2 hrs by MTT assay (reference value: 25.47%); type: functional; settings: PC-12, read-out: Activity
[7] = Antioxidant activity against H2O2-induced oxidative stress in rat PC12 cells assessed as GSH level per gram of protein at 10 uM pretreated for 0.5 hrs followed by H2O2 challenge measured after 2 hrs by GSH peroxidase assay (reference value: 59.93 umol); type: functional, PC-12
[8] = tested on: PC-12; assay: Cytoprotective activity against H2O2-induced oxidative stress in rat PC12 cells assessed as early apoptotic cells at 10 uM pretreated for 0.5 hrs followed by H2O2 challenge measured after 2 hrs by Annexin-V-FITC/propidium iodide staining based flow cytometry (reference value: 1.1 %); type: functional
[9] = Antioxidant activity assessed as ABTS radical scavenging activity measured after 10 mins by ABTS assay; type: functional
Method in brief: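 ABTS (10 mM in sodium acetate) oxidised with H2O2 and held 12 h in the dark. It was diluted to A650 0.70 and mixed with compound, shaken 30 s, and A650 read after 10 min. EC50 by nonlinear regression from three independent experiments.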

[10] = tested on: PC-12; assay: Cytoprotective activity against H2O2-induced oxidative stress in rat PC12 cells assessed as late apoptotic cells at 10 uM pretreated for 0.5 hrs followed by H2O2 challenge measured after 2 hrs by Annexin-V-FITC/propidium iodide staining based flow cytometry (reference value: 2.3 %); type: functional
[11] = tested on: PC-12; assay: Cytoprotective activity against H2O2-induced oxidative stress in rat PC12 cells assessed as morphological changes at 10 uM pretreated for 0.5 hrs followed by H2O2 challenge measured after 2 hrs; type: functional, cell-based
Method in brief: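 PC12 cells were handled as in the H2O2/MTT model: compound at 10 µM for 0.5 h, then H2O2 (100 µM) for 2 h. Morphology (shrinkage, blebbing) was viewed at 200×. Control cells received medium with 0.1% DMSO only. Gallic acid (10 µM) was the positive control.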

[12] = Cytotoxicity against HUVEC measured after 48 hrs by MTT assay; type: toxicity, cell-based; settings: human, HUVEC cells
Method in brief: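 HUVECs were seeded at 5×10^3 cells/well for 24 h, then exposed to compounds dissolved in DMSO for 48 h. MTT (5 mg/ml) was added for 4 h, cells solubilized in DMSO and OD read at 490 nm. IC50 was derived from mean OD of triplicate tests.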

[13] = species: Rattus norvegicus; assay: Cytotoxicity against rat PC12 cells at 100 uM measured after 48 hrs by MTT assay; type: toxicity, cell-based; settings: pc-12, 48 h
[14] = species: Rattus norvegicus; assay: Cytotoxicity against rat PC12 cells at 200 uM measured after 48 hrs by MTT assay; type: toxicity, cell-based; settings: pc-12, 48 h

O=C(O)c1cc(O)c(O)c(O)c1 [GALLIC ACID]
Activity [1]: 85.7 ng/L | Activity [2]: 326.59 U/L | Activity [3]: 4.2% | viability at 10 µM [4]: 81.9% | Activity [5]: 531 mgequiv/mmol | viability at 100 µM [6]: 88.9% | Activity [7]: 99.73 µmol | Activity [8]: 0.5% | EC50 [9]: 0.35 µM | Activity [10]: 13.4%

CC1(C)C=Cc2c(O)c(Cc3c(O)c4c(c(C(=O)/C=C/c5cccc(O)c5O)c3O)OC(C)(C)C=C4)c(O)c(C(=O)/C=C/c3cccc(O)c3O)c2O1
viability at 100 µM [6]: 77.5%

CC1(C)C=Cc2c(O)c(Cc3c(O)c4c(c(C(=O)/C=C/c5ccc(O)cc5)c3O)OC(C)(C)C=C4)c(O)c(C(=O)/C=C/c3ccc(O)cc3)c2O1
viability at 100 µM [6]: 44.9%

CC1(C)C=Cc2c(O)cc(O)c(C(=O)/C=C/c3cccc(O)c3O)c2O1
viability at 100 µM [6]: 54.5%

CC1(C)C=Cc2c(O)c(Cc3c(O)c4c(c(C(=O)/C=C/c5ccc(O)c(O)c5O)c3O)OC(C)(C)C=C4)c(O)c(C(=O)/C=C/c3ccc(O)c(O)c3O)c2O1
Activity [1]: 62.8 ng/L | Activity [2]: 251.45 U/L | Activity [11]: Active | Activity [3]: 0.5% | viability at 10 µM [4]: 95.6% | Activity [5]: 648 mgequiv/mmol | viability at 100 µM [6]: 85.2% | Activity [7]: 105.71 µmol | Activity [8]: 1.1% | EC50 [9]: 0.54 µM | Activity [10]: 2.7%

CC(C)=CCc1c(O)cc(O)c(C(=O)/C=C/c2ccc(O)cc2)c1O [DEMETHYLXANTHOHUMOL]
IC50 at 48 h [12]: 18.9 µM | Activity [13]: Toxic | Activity [14]: Toxic

CC1(C)C=Cc2c(O)cc(O)c(C(=O)/C=C/c3ccc(O)cc3O)c2O1
viability at 100 µM [6]: 24.1%

CC1(C)C=Cc2c(O)c(Cc3c(O)c4c(c(C(=O)/C=C/c5ccc(O)cc5O)c3O)OC(C)(C)C=C4)c(O)c(C(=O)/C=C/c3ccc(O)cc3O)c2O1
viability at 100 µM [6]: 43.4%

CC1(C)C=Cc2c(O)cc(O)c(C(=O)/C=C/c3ccc(O)cc3)c2O1
IC50 at 48 h [12]: 41.1 µM | Activity [13]: Toxic | Activity [14]: Toxic | viability at 100 µM [6]: 20.6%

CC1(C)C=Cc2c(O)cc(O)c(C(=O)/C=C/c3ccc(O)c(O)c3O)c2O1
viability at 100 µM [6]: 84%
